Results as given in ChEMBL document CHEMBL4342526, “Exploration of the Structural Space in 4(3H)-Quinazolinone Antibacterials” (J Med Chem, 2020).
Values after ≈ are worked out from the molar mass of the structure shown.

Assays:
Staphylococcus aureus [1] = assay: (§1) Potentiation of piperacillin and tazobactam-induced bactericidal activity against methicillin resistant Staphylococcus aureus NRS70 infected in ICR mouse model of neutropenic thigh infection assessed as log reduction in bacterial count in thigh at 40 mg/kg, sc administered at 8 hrs interval for 3 times starting from 1 hr post infection and measured 24 hrs post infection; type: functional
Summary of the method: (§2)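 Neutropenic ICR mouse thigh model as above (cyclophosphamide 200 mg/kg ip days −4 and −1; NRS70 1 × 10^6 CFU/mL, 0.1 mL im right thigh); compound given with piperacillin 12 mg/kg plus tazobactam 1.5 mg/kg, sc in 10% DMSO/90% water every 8 h ×3 from 1 h; thigh CFU at 24 h; n = 8; mean ± SEM, ANOVA/Tukey.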

[2] = target: T1, MecA (Staphylococcus aureus) (UniProt Q7DHH4); assay: Binding affinity to PBP2a in clindamycin/erythromycin/spectinomycin-resistant mec-positive Staphylococcus aureus NRS70 assessed potentiation of piperacillin and tazobactam-induced bactericidal activity by measuring log reduction in bacterial count at 0.5 times MIC measured after 24 hrs by time-kill assay
T1 sequence (whole entry): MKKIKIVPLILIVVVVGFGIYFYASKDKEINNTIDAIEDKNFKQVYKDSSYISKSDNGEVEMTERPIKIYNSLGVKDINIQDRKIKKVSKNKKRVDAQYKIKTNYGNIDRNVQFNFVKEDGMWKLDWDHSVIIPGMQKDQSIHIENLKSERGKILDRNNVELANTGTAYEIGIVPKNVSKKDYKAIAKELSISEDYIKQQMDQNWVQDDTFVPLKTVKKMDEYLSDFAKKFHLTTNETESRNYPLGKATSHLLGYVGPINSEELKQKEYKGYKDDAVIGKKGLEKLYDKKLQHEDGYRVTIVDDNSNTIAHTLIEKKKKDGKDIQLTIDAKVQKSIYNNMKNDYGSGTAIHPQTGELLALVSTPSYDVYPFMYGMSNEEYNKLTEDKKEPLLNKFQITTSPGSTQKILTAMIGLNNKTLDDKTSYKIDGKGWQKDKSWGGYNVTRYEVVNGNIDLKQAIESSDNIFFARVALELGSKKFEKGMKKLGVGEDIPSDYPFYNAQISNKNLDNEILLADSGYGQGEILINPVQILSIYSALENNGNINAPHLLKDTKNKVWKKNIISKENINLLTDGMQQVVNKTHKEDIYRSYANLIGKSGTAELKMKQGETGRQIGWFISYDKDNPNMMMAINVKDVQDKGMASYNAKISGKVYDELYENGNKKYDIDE

Staphylococcus aureus [3] = assay: as §1, with “20” for “40”; type: functional; summary of the method: as §2
[4] = Volume of distribution in ICR mouse at 10 mg/kg, iv by UV-UPLC analysis; type: ADME, organism-based; conditions: in vivo
Summary of the method: (§3)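 Female ICR mice, 6–8 weeks old, 20–25 g. Each received 50 μL by tail-vein injection (5 or 10 mg/kg) of a filter-sterilized 2 or 4 mg/mL solution in 20% DMSO/10% Tween-80/70% water. Terminal blood was collected and plasma harvested by centrifugation. Plasma was precipitated with acetonitrile containing internal standard, and the supernatant was analyzed by C18 UPLC with UV detection at 285 nm.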

Staphylococcus aureus [5] = assay: Bacteriostatic activity against clindamycin/erythromycin/spectinomycin-resistant mec-positive Staphylococcus aureus NRS70 assessed as log reduction in bacterial count at 0.5 to 16 times MIC by time-kill assay; type: functional
[6] = Oral bioavailability in ICR mouse at 10 mg/kg administered via gavage by UV-UPLC analysis; type: ADME, organism-based; conditions: in vivo
[7] = Elimination half life in ICR mouse at 10 mg/kg, iv by UV-UPLC analysis; type: ADME, organism-based; conditions: in vivo; summary of the method: as §3
Clostridioides difficile = assay: Antibacterial activity against Clostridium difficile ATCC 43255 measured after 16 to 20 hrs by microdilution method; type: functional
[8] = Protein binding in human plasma at 10 uM measured after 6 hrs UV-UPLC based rapid equilibrium dialysis method; type: ADME, cell-free
Summary of the method: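 Rapid equilibrium dialysis: human plasma was cleared by centrifugation and spiked from a 1 mM DMSO stock to a final 10 μM, against 0.1 M PBS pH 7.4. Dialysis ran 6 h at 37 °C with orbital shaking. Buffer (free) and plasma (total) aliquots were mixed with internal standard in acetonitrile and measured by UPLC-UV at 285 nm. B% = (Cp−Cf)/Cp×100.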

Staphylococcus aureus [9] = assay: Selectivity ratio of MIC for Staphylococcus aureus ATCC 29213 in presence of bovine serum albumin to MIC for Staphylococcus aureus ATCC 29213 in absence of bovine serum albumin; type: functional
Summary of the method: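 S. aureus ATCC29213 MIC was run by CLSI microdilution in cation-adjusted Mueller–Hinton broth plus 2% NaCl, with and without 0.5% bovine serum albumin. Compounds were two-fold serially diluted in triplicate, inoculum was 5 × 10^5 CFU/mL, and plates were incubated at 37 °C for 16–20 h. The endpoint was the lowest concentration with no visible growth.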

HeLa = assay: Cytotoxicity against human HeLa cells assessed as reduction in cell viability measured after 16 hrs by XTT assay; type: cell-based
Summary of the method: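 HeLa cells (ATCC CCL-2), run in triplicate. Viability was read by XTT, and IC50 was obtained by nonlinear regression.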

[10] = test system: Staphylococcus haemolyticus; assay: Antibacterial activity against Staphylococcus haemolyticus ATCC 29970 measured after 16 to 20 hrs by microdilution method; type: functional
Summary of the method: (§4)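 CLSI broth microdilution: two-fold serial dilutions in triplicate in cation-adjusted Mueller–Hinton broth with 2% NaCl, inoculum 5 × 10^5 CFU/mL, incubated at 37 °C for 16–20 h. MIC is the lowest concentration preventing visible growth.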

Staphylococcus aureus [11] = assay: as §1, with “Bactericidal” for “Potentiation of piperacillin and tazobactam-induced bactericidal”, “20” for “40”; type: functional
Summary of the method: (§5)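 Female ICR mice (6–8 weeks, 20–25 g) made neutropenic with cyclophosphamide 200 mg/kg ip at 4 and 1 days pre-infection; 0.1 mL NRS70 at 1 × 10^6 CFU/mL in brain heart infusion injected into right thigh; drug in 10% DMSO/90% water sc every 8 h ×3 from 1 h post-infection; thigh CFU counted at 24 h; n = 8/group; mean ± SEM, one-way ANOVA with Tukey test.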

Bacillus cereus = assay: Antibacterial activity against Bacillus cereus ATCC 13061 measured after 16 to 20 hrs by microdilution method; type: functional; summary of the method: as §4
Staphylococcus aureus [12] = assay: as §1, with “Bactericidal” for “Potentiation of piperacillin and tazobactam-induced bactericidal”; type: functional; summary of the method: as §5
Enterococcus faecalis = assay: Antibacterial activity against Enterococcus faecalis ATCC 29212 measured after 16 to 20 hrs by microdilution method; type: functional; summary of the method: as §4
[13] = AUC (0 to last) in ICR mouse at 10 mg/kg, po administered via gavage by UV-UPLC analysis; type: ADME, organism-based; design: dose 10 mg/kg, time 0 - last, route oral; conditions: in vivo
[14] = test system: Staphylococcus epidermidis; assay: Antibacterial activity against Staphylococcus epidermidis ATCC 35547 measured after 16 to 20 hrs by microdilution method; type: functional
Summary of the method: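 CLSI broth microdilution; two-fold serial compound dilutions in triplicate in cation-adjusted Mueller–Hinton broth with 2% NaCl, inoculum 5 × 10^5 CFU/mL; 37 °C for 16–20 h; MIC = lowest concentration with no visible growth.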

Bacillus licheniformis = assay: Antibacterial activity against Bacillus licheniformis ATCC 12759 measured after 16 to 20 hrs by microdilution method; type: functional; summary of the method: as §4

N#Cc1ccc(/C=C/c2nc3ccccc3c(=O)n2-c2cc(C(=O)O)ccc2F)cc1
log(activity) (Staphylococcus aureus [1]): 1.33 | log(activity) [2]: > 3 | log(activity) (Staphylococcus aureus [3]): 0.75 | Vd [4]: 0.19 L/kg | log(activity) (Staphylococcus aureus [5]): <3 | F [6]: 65% | beta t1/2 [7]: 13.7 h | MIC (Clostridioides difficile): 128 mg/L (≈ 311 µM) | PPB [8]: 95.4% | selectivity ratio (Staphylococcus aureus [9]): <=4 | IC50 (HeLa): 62 mg/L (≈ 151 µM) | MIC [10]: 4 mg/L (≈ 9.72 µM) | log(activity) (Staphylococcus aureus [11]): 0.47 | MIC (Bacillus cereus): > 128 mg/L | log(activity) (Staphylococcus aureus [12]): 0.78 | MIC (Enterococcus faecalis): > 128 mg/L | AUClast [13]: 840 µg·min/mL | MIC [14]: 0.25 mg/L (≈ 0.608 µM) | MIC (Bacillus licheniformis): > 128 mg/L
